Tests used:
[1] = Prodrug activation in human PT37 cells assessed as intracellular cysteamine-CMQT formation at 20 uM incubated for 2 to 24 hrs by HPLC analysis; type: cell-based; settings: pt37, 20 µM
Outline: (§1)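 PT37 normal human proximal tubule cells were grown in DMEM/F12 with 2 mM L-glutamine, penicillin-streptomycin and 10% heat-inactivated FCS at 37 °C under 5% CO2. Confluent monolayers got […] test agent in medium at 37 °C for 0, 2, 6, 16 or 24 h. Cells were trypsin-harvested, lysed and centrifuged. Pellet protein was measured by Bradford against BSA standards. Supernatant thiols were reduced with NaBH4, derivatised with CMQT and analysed by HPLC with UV and fluorescence detection. Results are nmol/mg protein, n=3.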

[2] = Dissociation constant, pKa of compound at pH 2 to 12 at 1 to 2 mg by potentiometric titration method; type: physicochemical
Outline: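 Accurately weighed sample loaded into an automated Sirius T3 for pH-metric analysis, using automated acid-base titration. The pKa was computed from the titration data. The value is the mean of 3 titrations.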

[3] = test system: HaCaT; test: Cytotoxicity against human HaCaT cells assessed as reduction in cell viability after 48 hrs by MTT assay; type: cell-based
Outline: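 HaCaT keratinocytes were exposed for 48 h at 37 °C under 5% CO2 to test agents dissolved in medium. Nine twofold serial dilutions ran from 500 down to 1.95. Cells were then rinsed with PBS (pH 7.4) and given MTT at 0.5 mg/mL in PBS for 10 min in the dark, then read at 595 nm. Survival is a percentage of control wells, averaged over 12 replicates. EC50 came from non-linear regression of dose-response curves.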

[4] = Lipophilicity, log D of compound at pH 7.4; settings: buffer
[5] = physchem; settings: octanol/water, pH 2
[6] = Drug metabolism in water assessed as oxidation of cysteamine by measuring cysteamine-CMQT level at pH 4.66 at 0.01 M after 1 hr by HPLC-UV method; type: physicochemical; settings: buffer, pH 4.66, 1 h
[7] = Prodrug activation in human PT37 cells assessed as intracellular cysteamine-CMQT formation per mg protein at 20 uM after 6 hrs by HPLC analysis; type: cell-based; settings: pt37, 6 h; outline: as §1
[8] = Drug metabolism in water assessed as oxidation of cysteamine by measuring cysteamine-CMQT level at pH 4.66 at 0.01 M after 3 hrs by HPLC-UV method; type: physicochemical; settings: buffer, pH 4.66, 3 h
[9] = Prodrug activation in human PT37 cells assessed as intracellular cysteamine-CMQT formation per mg protein at 20 uM after 24 hrs by HPLC analysis; type: cell-based; settings: pt37, 24 h; outline: as §1
[10] = Prodrug activation in human PT37 cells assessed as intracellular cysteamine-CMQT formation at 20 uM after 2 hrs by HPLC analysis; type: cell-based; settings: pt37, 2 h; outline: as §1
[11] = test system: Serum; test: Prodrug activation in fetal bovine serum containing medium assessed as cysteamine formation after 24 hrs by LC-MS analysis; set-up: species or system Bos taurus; settings: cattle
Outline: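 Prodrug was incubated in medium containing fetal bovine serum for up to 24 h. Hydrolysis and cysteamine release were monitored by LC-MS.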

Drug metabolism [1]	pKa [2]	logD [4]	logP [5]	SMILES	EC50 ([3]; Homo sapiens, HaCaT, 48 h) [µM]	other results
–	8.15	–	–	Cl.NCCS [CYSTEAMINE HYDROCHLORIDE]	–	Drug metabolism [6]: 50%; Drug metabolism [7]: 0.84 nmol/mg; Drug metabolism [8]: metabolite_notdetected; EC50 ([3]; hacat): 309 µM; Drug metabolism [9]: 0.22 nmol/mg; Drug metabolism [10]: metabolite_detected
metabolite_detected	8.94	-1.44	0.11	CCOC(=O)[C@@H](N)CCC(=O)NCCSC(C)=O.Cl	1730	Drug metabolism [11]: metabolite_notdetected
metabolite_notdetected	–	–	–	Cl.Cl.NCCS	–	–
metabolite_detected	8.8	-1.21	0.21	CCCOC(=O)[C@@H](N)CCC(=O)NCCSC(C)=O.Cl	548	–

The next lines start with the molecule.

SMILES	Drug metabolism [1]	pKa [2]	logD [4]	logP [5]	EC50 ([3]; Homo sapiens, HaCaT, 48 h) [µM]	other results
CCOC(=O)[C@@H](N)CCC(=O)NCCSC(=O)C(C)(C)C.Cl	metabolite_detected	8.9	-0.29	1.22	228	–
CCCCOC(=O)[C@@H](N)CCC(=O)NCCSC(C)=O.Cl	metabolite_detected	8.69	-0.88	0.43	563	–
CCCCOC(=O)[C@@H](N)CCC(=O)NCCSC(=O)c1ccccc1	–	–	–	–	97	–
CCOC(=O)[C@@H](N)CCC(=O)NCCSC(=O)c1ccccc1.Cl	metabolite_detected	8.85	-0.37	1.09	331	–
CCCCOC(=O)[C@@H](N)CCC(=O)NCCSC(=O)C(C)(C)C	–	–	–	–	102	–
N[C@@H](CCC(=O)NCCS)C(=O)O	–	–	–	–	–	Drug metabolism [11]: metabolite_notdetected
CCCOC(=O)[C@@H](N)CCC(=O)NCCSC(=O)c1ccccc1	–	–	–	–	75	–
CCCOC(=O)[C@@H](N)CCC(=O)NCCSC(=O)C(C)(C)C	–	–	–	–	152	–
